# Bioassay records from PubChem.
# Only a selection was taken, and hits are over-represented in it overall.
# XBP1 UPR activ: adaptive UPR (XBP1) activation | CHO-XBP1 luciferase reporter, IRE1-XBP1 UPR activation, luminescence; percent of tunicamycin response, DMSO as zero | activation, % at 20 µM | 330,000 compounds, 0.33% hits | AID 463104;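 active = versus positive control, 20 µM dose yields 30% or more activation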
#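 Assay system: IRE1-XBP1 luciferase reporter CHO line. Input: 1000 cells/well. Buffer or medium: F12 with 10% serum. Doses: 20 µM, 1% DMSO. Times: overnight seeding at 37 °C, 6 h compound treatment at 37 °C. Technique: Steady-Glo luciferase glow luminescence, 10 min after reagent addition.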
# TLR4 MyD88 comp: TLR4-MyD88 interaction inhibition in cells. O00206+Q99836. HeLa CL3-4 TLR4/MyD88 BLA complementation, FRET ratio. inhibition, % at 8.4 µM. 200,000 compounds, 0.18% hits. AID 861; in the data active = inhibition above about 25%
# CHOP inh: blocks CHOP induction under ER stress. 220,000 compounds, 3.8% hits. inhibition, % at 10 µM. CHO-K1 CHOP-promoter luciferase, tunicamycin-induced, 15-18 h;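 active = compounds that reduced the stress-induced luciferase reporter signal by more than about 70% of percent inhibition, limit read from the data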
# CHOP UPR activ: apoptotic UPR (CHOP) activation. CHO-CHOP luciferase reporter, luminescence; percent of tunicamycin response over DMSO baseline. activation, % at 10 µM. 330,000 compounds, 0.34% hits. AID 449763;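 active = at 10 µM dose, activation of 40% or more, normalized to positive control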
#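 System: CHO CHOP reporter cells. Amount: 500 cells per well. Buffer or medium: F12 medium, 10% FBS. Compound dosing: one dose, 10 µM in 0.5% DMSO. Incubation: 6 h compound exposure at 37 °C after overnight seeding. Technique: Steady-Glo luciferase luminescence. Benchmarks: tunicamycin and DMSO controls.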
# NOD2-RIPK2 inh: NOD2-RIPK2 protein interaction inhibition. O43353. AID 624267. inhibition, % at 4.98 µM. 360,000 compounds, 0.38% hits. CHO BLA complementation NOD2-RIPK2, CCF4 ratio; in the data active = inhibition above about 21%
# TLR9-MyD88 inh: blocks human TLR9 binding to MyD88 | CHO BLA complementation TLR9-MyD88, CCF4 FRET ratio | inhibition, % at 4.98 µM | AID 504734 | 340,000 compounds, 0.21% hits;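 active = inhibition above the mean over all tested compounds plus 3 SD, cut at about 21% in these data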
# TLR9-MyD88 cf: TLR9-MyD88 interaction inhibition, confirmation | AID 540250 | inhibition, % at 4.98 µM | shares compounds with TLR9-MyD88 inh | 680 compounds, 51% hits | CHO TLR9/MyD88 BLA complementation, CCF4 FRET ratio;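 active = mean inhibition across three repeats above about 21% taken from the earlier screen, limit read from the data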;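 note: blue over green emission ratio reports constitutive TLR9 MyD88 association via BLA complementation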
# Target sequence (Q9NR96 whole entry, looked up): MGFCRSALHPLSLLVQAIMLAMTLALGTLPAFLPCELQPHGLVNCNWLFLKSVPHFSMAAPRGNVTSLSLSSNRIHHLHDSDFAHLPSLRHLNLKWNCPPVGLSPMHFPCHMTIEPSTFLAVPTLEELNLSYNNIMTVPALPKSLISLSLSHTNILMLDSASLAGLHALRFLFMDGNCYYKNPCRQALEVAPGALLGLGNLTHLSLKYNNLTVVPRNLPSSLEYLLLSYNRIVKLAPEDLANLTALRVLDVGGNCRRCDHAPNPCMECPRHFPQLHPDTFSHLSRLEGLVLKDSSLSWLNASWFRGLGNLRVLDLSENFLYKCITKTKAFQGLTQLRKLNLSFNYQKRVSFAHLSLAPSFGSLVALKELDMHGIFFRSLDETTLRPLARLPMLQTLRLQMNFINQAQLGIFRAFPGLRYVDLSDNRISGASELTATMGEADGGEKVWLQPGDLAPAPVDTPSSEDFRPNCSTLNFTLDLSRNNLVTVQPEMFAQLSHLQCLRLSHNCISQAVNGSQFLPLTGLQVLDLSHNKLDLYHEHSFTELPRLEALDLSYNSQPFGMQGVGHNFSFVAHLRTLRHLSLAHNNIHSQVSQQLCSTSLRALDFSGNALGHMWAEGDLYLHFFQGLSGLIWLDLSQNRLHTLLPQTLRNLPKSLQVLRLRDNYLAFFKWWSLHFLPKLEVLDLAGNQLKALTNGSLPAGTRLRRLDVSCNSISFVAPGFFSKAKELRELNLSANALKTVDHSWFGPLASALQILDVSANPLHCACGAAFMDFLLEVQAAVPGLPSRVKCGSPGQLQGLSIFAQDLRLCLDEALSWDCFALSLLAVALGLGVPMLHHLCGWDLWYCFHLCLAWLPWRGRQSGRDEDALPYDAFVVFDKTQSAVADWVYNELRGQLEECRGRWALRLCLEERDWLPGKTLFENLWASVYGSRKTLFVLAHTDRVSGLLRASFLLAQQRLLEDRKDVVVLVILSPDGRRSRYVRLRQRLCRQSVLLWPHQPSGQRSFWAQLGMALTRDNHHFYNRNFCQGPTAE
# BLA nonselective: counter-screen for TLR9-MyD88 inhibitors: non-selective beta-lactamase inhibitors. shares compounds with TLR9-MyD88 inh. CHO-BLA cells, CCF4 FRET ratio, BLA reporter. inhibition, % at 4.98 µM. 680 compounds, 7% hits. AID 540251;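 active = mean inhibition above a 50% cutoff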;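 note: counterscreen of TLR9-MyD88 hits on CMV-driven BLA in CHO-K1 cells; higher means less blue over green ratio so more BLA blockade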
# TLR9 CHO cytotox: CHO cell toxicity counter-screen for TLR9-MyD88 inhibitors; shares compounds with TLR9-MyD88 inh; TLR9-MyD88 CHO cells cytotoxicity, luminescence; inhibition, % at 4.98 µM; 680 compounds, 39% hits; in the data active = inhibition above about 11%
# Hits are given with their value; . = inactive; / = no result shown.
SMILES,XBP1 UPR activ,TLR4 MyD88 comp,CHOP inh,CHOP UPR activ,NOD2-RIPK2 inh,TLR9-MyD88 inh,TLR9-MyD88 cf,BLA nonselective,TLR9 CHO cytotox
Cc1nn(C)c(Cl)c1CN1CCN(C2CCCC2)C(CCO)C1 (centres undefined),.,.,.,.,.,.,/,/,/
CCOC(=O)COc1ccc2c(C#N)c3ccccn3c2c1,/,.,.,/,.,26,.,.,.
Cc1cc(NC(=O)c2cc(-c3ccccc3)on2)no1,.,.,.,.,.,.,/,/,/
Cc1cccc2cc3c(N)c(C(=O)N4CCc5ccccc54)sc3nc12,.,.,.,.,.,22,.,.,18
O=c1[nH]ncc(NCCc2ccccc2)c1Cl,.,.,.,.,.,23.8,.,.,.
COc1cc(/C=N/NC(=O)c2ccc([N+](=O)[O-])cc2Cl)cc(Br)c1O,.,.,.,.,.,34,.,.,.
CCc1ccc(C(=O)NNC(=O)c2cccc(S(=O)(=O)N3CCN(C)CC3)c2)cc1,.,/,/,.,.,.,/,/,/
Cc1cc(C)c(CN2CCC(CO)(CCOc3ccccc3)CC2)cc1C,.,.,.,.,.,.,/,/,/
CC1CCC(NC(=O)CN2C(=O)NC3(CCCCC3C)C2=O)CC1 (centres undefined),.,/,/,.,.,.,/,/,/
COc1ccc(/C=C/C(=O)NC(=S)Nc2ccc(S(=O)(=O)Nc3ccc(OC)nn3)cc2)cc1,.,.,.,.,.,27,.,.,.
Clc1ccc(/C=N/NC2=Nc3cccc4cccc2c34)cc1,.,.,.,.,.,29,.,.,.
COc1ccc(N=Cc2sc(O)c3ccccc23)cc1,.,.,.,.,.,22,21,.,.
Cc1ccc(C)c2nc3sc(C(=O)N4CCOCC4)c(N)c3cc12,.,.,.,.,.,22,.,.,26
CCC(=O)OCCNc1cc(Sc2nccn2C)c2nonc2c1[N+](=O)[O-],/,.,109,/,.,24,69,.,101
O=[N+]([O-])c1ccc(Sc2cc[n+]([O-])c3ccccc23)c([N+](=O)[O-])c1,.,/,.,.,.,32,24,.,30
N#Cc1ccc2c(=O)n(-c3ccccc3)sc2c1,/,/,/,/,.,39,.,.,96
O=c1c2cc(C(F)(F)F)ccc2sn1-c1ccccc1,/,/,/,/,.,23,26,.,58
COc1cc(/C=C/c2cccc[n+]2C)ccc1OCC(=O)Nc1ccccc1C,.,/,/,.,.,.,/,/,/
CCCCOC(=O)C(C)Sc1n[nH]c(=O)[nH]c1=O (centres undefined),.,.,.,.,.,.,/,/,/
CCc1c(C)sc(NC(=O)c2cc(CC(C)C)on2)c1C#N,.,.,.,.,.,.,/,/,/
COc1cc(N2C(=O)C=CC2=O)ccc1N1C(=O)C=CC1=O,/,/,/,/,26,39,64,.,101
CC(C)(C)c1ccc(C(=O)O)c(C(=O)c2ccc(C(=O)O)cc2)c1,.,/,.,.,.,.,/,/,/
COc1ccccc1CCC(=O)Nc1ccc(S(=O)(=O)Nc2ncccn2)cc1,/,/,/,/,.,.,/,/,/
O=C(NC1CCCCC1)c1ccc(-c2cn[nH]c2)c2ccoc12,/,/,/,/,.,/,/,/,/
Cc1ccsc1C(=O)OCC(=O)NC1CCCCC1,/,/,/,/,.,21,.,.,.
SMILES,XBP1 UPR activ,TLR4 MyD88 comp,CHOP inh,CHOP UPR activ,NOD2-RIPK2 inh,TLR9-MyD88 inh,TLR9-MyD88 cf,BLA nonselective,TLR9 CHO cytotox
CCc1ccccc1NC(=O)CCS(=O)(=O)c1ccc(OC)cc1,.,/,/,.,.,.,/,/,/
CC(=O)NNC(=S)NC(=O)C(c1ccccc1)c1ccccc1,.,.,.,.,.,.,/,/,/
CS(=O)(=O)c1ccc(Cl)c(NC(=O)CCN2C(=O)NC3(CCCC3)C2=O)c1,.,/,/,.,.,.,/,/,/
Cc1ccc(N2C(=O)NC(NS(=O)(=O)c3ccc(C)cc3)(C(F)(F)F)C2=O)cc1 (centres undefined),.,/,/,.,.,21,.,.,.
O=C(COC(=O)/C=C/c1ccc(Cl)cc1)Nc1ccc2[nH]c(=O)[nH]c2c1,.,/,/,.,.,23,.,.,13
Cc1ccc(OCCSc2nc3ccccc3n2CC(=O)O)cc1,.,/,/,.,.,.,/,/,/
COc1cc(NC(=O)Cn2ncc(Cl)c(Cl)c2=O)c(C)cc1[N+](=O)[O-],/,.,109,/,.,21,23,.,98
Cc1cc(C(=O)c2cnc(/N=C/N(C)C)s2)cc(C)c1O,.,.,.,.,.,.,/,/,/
COc1ccc(C(=O)NCC(=O)N/N=C/C(C)=C/c2ccccc2)cc1OC,.,.,.,.,.,21,.,.,.
COc1ccc(CNC(=O)c2ccc(CS(=O)(=O)c3ccc(Br)cc3)o2)cc1,.,/,/,.,.,.,/,/,/
COc1cccc(NC(=O)C(C)N2C(=O)c3ccccc3C2=O)c1 (centres undefined),.,/,/,.,.,.,/,/,/
Cc1c(Cl)c([N+](=O)[O-])nn1CCCC(=O)Nc1sc2c(c1C#N)CCC2,.,.,.,.,.,23,.,.,.
CCOC(=O)c1ccc2c(c1)N(CC#N)C(=O)C(C)(C)O2,.,.,.,.,.,.,/,/,/
Cc1ccc(S(=O)(=O)N/N=C\c2ccc3c(c2)OCO3)c(C)c1,.,/,/,.,.,.,/,/,/
C=CCn1nc2n(c1=O)-c1ccccc1SC2,.,/,.,.,.,22.7,.,.,.
O=C(/C=C/c1ccccc1)NCCOc1ccccc1,.,.,.,.,.,.,/,/,/
COc1ccc(N(C(=O)c2ccco2)S(=O)(=O)c2cccs2)cc1,.,.,.,.,.,.,/,/,/
O=C(Nc1cccc(OC(F)(F)F)c1)c1cccc2c(-c3cccnc3)coc12,/,/,/,/,.,/,/,/,/
COc1ccccc1C1C=C(c2ccc(C)cc2)Nc2nnnn21 (centres undefined),.,.,/,.,.,22,.,.,.
Cc1ccc(S(=O)(=O)NC(=O)C2(C)CCN2C(=O)c2cccc(F)c2)cc1 (centres undefined),/,/,/,/,.,/,/,/,/
O=C(NN1C(=O)c2ccc(-c3ccc4c(c3)C(=O)N(NC(=O)c3cccnc3)C4=O)cc2C1=O)c1cccnc1,.,.,.,.,.,.,/,/,/
Cc1c(CN2CCC(CO)(CCOc3ccccc3)CC2)c(=O)n(-c2ccccc2)n1C,.,.,.,.,.,34,.,.,.
C=CCSc1n[nH]c(-c2ccc(OCCC)cc2)n1,.,.,.,.,.,.,/,/,/
N#Cc1c(-c2ccc(Cl)cc2)ccn2nc(CCC(=O)O)nc12,.,.,.,.,.,.,/,/,/
